In brackets after ≈: the same amount, converted by molar mass.
What was measured:
[1] = tested on: KB; assay: (§1) Cellular toxicity in KB cells; assay type: functional; details: Homo sapiens
[2] = tested on: KB; assay: as §1; assay type: functional; details: Homo sapiens; remark: listed apart in the source
[3] = tested on: rhinovirus A2; assay: Anti-HRV activity against HRV-2 strain; assay type: functional, organism-based, human rhinovirus type 2; details: Rhinovirus A
[4] = tested on: rhinovirus B14; assay: Anti-HRV activity against HRV-14 strain; assay type: functional, organism-based, human rhinovirus type 14; details: Rhinovirus B
[5] = tested on: Human rhinovirus 1A; assay: Anti-HRV activity against HRV-1A strain; assay type: functional, organism-based, human rhinovirus type 1
Summary of the method: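 Cell-culture cytopathic effect (CPE) inhibition assay adapted from a microplate tissue-culture method. Each test was run in duplicate. EC50 was read both visually and by dye uptake. Results varied by generally no more than one dilution between duplicate runs and between read-out methods.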

[6] = tested on: MRC5; assay: Cellular toxicity in MRC-5 cells; assay type: functional; details: Homo sapiens
[7] = tested on: rhinovirus A51; assay: Anti-HRV activity against HRV serotype 51; assay type: functional, organism-based; details: Rhinovirus A
[8] = tested on: Human rhinovirus sp.; assay: Percent inhibition of 100 HRV strains by the compound at a concentration of 0.064 ug/ml; assay type: functional
[9] = tested on: rhinovirus B72; assay: Anti-HRV activity against HRV serotype 72; assay type: functional, organism-based; details: Rhinovirus B
[10] = tested on: rhinovirus A29; assay: Anti-HRV activity against HRV serotype 29; assay type: functional, organism-based; details: Rhinovirus A
[11] = tested on: rhinovirus A59; assay: Anti-HRV activity against HRV serotype 59; assay type: functional, organism-based; details: Rhinovirus A
[12] = tested on: rhinovirus A15; assay: Anti-HRV activity against HRV serotype 15; assay type: functional, organism-based; details: Rhinovirus A
[13] = tested on: rhinovirus A89; assay: Anti-HRV activity against HRV serotype 89; assay type: functional, organism-based, human rhinovirus type 89; details: Rhinovirus A
[14] = tested on: rhinovirus B14; assay: Anti-HRV activity against HRV serotype 14; assay type: functional, organism-based, human rhinovirus type 14; details: Rhinovirus B
[15] = tested on: rhinovirus B70; assay: Anti-HRV activity against HRV serotype 70; assay type: functional, organism-based; details: Rhinovirus B
[16] = tested on: rhinovirus A2; assay: Anti-HRV activity against HRV serotype 2; assay type: functional, organism-based, human rhinovirus type 2; details: Rhinovirus A
[17] = tested on: rhinovirus A85; assay: Anti-HRV activity against HRV serotype 85; assay type: functional, organism-based; details: Rhinovirus A
[18] = tested on: rhinovirus A63; assay: Anti-HRV activity against HRV serotype 63; assay type: functional, organism-based; details: Rhinovirus A
[19] = tested on: rhinovirus A16; assay: Anti-HRV activity against HRV serotype 16; assay type: functional, organism-based; details: Rhinovirus A
[20] = tested on: rhinovirus A9; assay: Anti-HRV activity against HRV serotype 9; assay type: functional, organism-based; details: Rhinovirus A
[21] = tested on: KB; assay: Cellular toxicity against KB cells in HRV-14 strain; assay type: functional; details: Homo sapiens
[22] = tested on: rhinovirus B86; assay: Anti-HRV activity against HRV serotype 86; assay type: functional, organism-based; details: Rhinovirus B
[23] = tested on: rhinovirus A39; assay: Anti-HRV activity against HRV serotype 39; assay type: functional, organism-based; details: Rhinovirus A
[24] = tested on: rhinovirus A45; assay: Anti-HRV activity against HRV serotype 45; assay type: functional, organism-based; details: Rhinovirus A

Compound	CC50 [1] [µg/mL]	CC50 [2] [µg/mL]	EC50 [3] [µg/mL]	EC50 [4] [µg/mL]	EC50 [5] [µg/mL]	CC50 [6] [µg/mL]	further results
CC(C)O/N=C/c1ccc(OCCC2CCN(c3ccc(Cl)nn3)CC2)cc1	1 (≈ 2.48 µM)	0.7 (≈ 1.74 µM)	0.02 (≈ 0.0496 µM)	0.018 (≈ 0.0447 µM)	–	–	–
CO/N=C/c1ccc(OCCC2CCN(c3ccc(C)nn3)CC2)cc1	> 1	> 1	0.15 (≈ 0.423 µM)	0.004 (≈ 0.0113 µM)	–	–	–
CCC/N=C/c1ccc(OCCC2CCN(c3ccc(Cl)nn3)CC2)cc1	30 (≈ 77.5 µM)	–	6 (≈ 15.5 µM)	–	4.12 (≈ 10.6 µM)	> 50	–
CCO/N=C/c1ccc(OCCC2CCN(c3ccc(Cl)nn3)CC2)cc1	–	0.8 (≈ 2.06 µM)	–	0.002 (≈ 0.00514 µM)	< 0.16	> 50	–
C=CCO/N=C/c1ccc(OCCC2CCN(c3ccc(Cl)nn3)CC2)cc1	0.5 (≈ 1.25 µM)	0.4 (≈ 0.998 µM)	0.006 (≈ 0.015 µM)	0.006 (≈ 0.015 µM)	–	–	–
CCOC(=O)c1ccc(OCCC2CCN(c3ccc(C)nn3)CC2)cc1 [PIRODAVIR]	–	–	–	0.0016 (≈ 0.00433 µM)	< 0.16	> 50	EC50 [7]: 0.00521 µg/mL (≈ 0.0141 µM); inhibition at 0.064 µg/mL [8]: 80%; EC50 [9]: 0.0348 µg/mL (≈ 0.0941 µM); EC50 [10]: 0.00374 µg/mL (≈ 0.0101 µM); EC50 [11]: 0.00437 µg/mL (≈ 0.0118 µM); EC50 [12]: 0.00702 µg/mL (≈ 0.019 µM); EC50 [13]: 0.0057 µg/mL (≈ 0.0154 µM); EC50 [14]: 0.00365 µg/mL (≈ 0.00988 µM); EC50 [15]: 0.00214 µg/mL (≈ 0.00579 µM); EC50 [16]: 0.00277 µg/mL (≈ 0.0075 µM); EC50 [17]: 0.00472 µg/mL (≈ 0.0128 µM); EC50 [18]: 0.00083 µg/mL (≈ 0.00225 µM); EC50 [19]: 0.0152 µg/mL (≈ 0.0412 µM); EC50 [20]: 0.00205 µg/mL (≈ 0.00555 µM); CC50 [21]: > 1 µg/mL; EC50 [22]: 0.00956 µg/mL (≈ 0.0259 µM); EC50 [23]: 0.0018 µg/mL (≈ 0.00487 µM); EC50 [24]: > 5 µg/mL
CC(C)S(=O)(=O)n1c(N)nc2ccc(/C(=N/O)c3ccccc3)cc21 [ENVIROXIME]	2 (≈ 5.58 µM)	–	0.009 (≈ 0.0251 µM)	–	–	–	–
CN/N=C/c1ccc(OCCC2CCN(c3ccc(Cl)nn3)CC2)cc1	10 (≈ 26.7 µM)	–	2 (≈ 5.35 µM)	–	1.01 (≈ 2.7 µM)	> 50	–
CCOC(=O)c1ccc(OCCC2CCN(c3ccc(Cl)nn3)CC2)cc1	50 (≈ 128 µM)	–	< 0.05	–	< 0.16	> 50	–
Cc1cc(CCCOc2c(C)cc(-c3noc(C(F)(F)F)n3)cc2C)on1 [PLECONARIL]	–	–	–	–	–	–	EC50 [7]: 0.0304 µg/mL (≈ 0.0797 µM); EC50 [9]: 0.469 µg/mL (≈ 1.23 µM); EC50 [10]: 0.0454 µg/mL (≈ 0.119 µM); EC50 [11]: 0.387 µg/mL (≈ 1.02 µM); EC50 [12]: 0.0698 µg/mL (≈ 0.183 µM); EC50 [13]: 0.0293 µg/mL (≈ 0.0769 µM); EC50 [14]: 0.0313 µg/mL (≈ 0.0821 µM); EC50 [15]: 0.0539 µg/mL (≈ 0.141 µM); EC50 [16]: 0.0265 µg/mL (≈ 0.0694 µM); EC50 [17]: 0.034 µg/mL (≈ 0.0892 µM); EC50 [18]: 0.0623 µg/mL (≈ 0.163 µM); EC50 [19]: 0.108 µg/mL (≈ 0.283 µM); EC50 [20]: 0.0372 µg/mL (≈ 0.0974 µM); EC50 [22]: 0.07 µg/mL (≈ 0.184 µM); EC50 [23]: 0.0449 µg/mL (≈ 0.118 µM); EC50 [24]: 1.91 µg/mL (≈ 5 µM)
NNC(=O)c1ccc(OCCC2CCN(c3ccc(Cl)nn3)CC2)cc1	20 (≈ 53.2 µM)	–	4 (≈ 10.6 µM)	–	8.52 (≈ 22.7 µM)	> 50	–
CC/C(=N\OC)c1ccc(OCCC2CCN(c3ccc(Cl)nn3)CC2)cc1	> 1	0.6 (≈ 1.49 µM)	0.4 (≈ 0.993 µM)	0.2 (≈ 0.496 µM)	–	–	–
CCO/N=C(\C)c1ccc(OCCC2CCN(c3ccc(C)nn3)CC2)cc1	> 1	> 1	0.01 (≈ 0.0261 µM)	0.004 (≈ 0.0105 µM)	–	–	–
O=Cc1ccc(OCCC2CCN(c3ccc(Cl)nn3)CC2)cc1	20 (≈ 57.8 µM)	–	2 (≈ 5.78 µM)	–	9.72 (≈ 28.1 µM)	> 50	–
Cc1ccc(N2CCC(CCOc3ccc(/C=N/O)cc3)CC2)nn1	> 0.25	> 0.25	> 0.25	0.062 (≈ 0.182 µM)	–	–	–
CCCO/N=C/c1ccc(OCCC2CCN(c3ccc(Cl)nn3)CC2)cc1	> 1	0.4 (≈ 0.993 µM)	0.004 (≈ 0.00993 µM)	0.01 (≈ 0.0248 µM)	–	–	–
CO/N=C(\C)c1ccc(OCCC2CCN(c3ccc(C)nn3)CC2)cc1	> 1	> 1	0.08 (≈ 0.217 µM)	0.023 (≈ 0.0624 µM)	–	–	–
CCC(=O)c1ccc(OCCC2CCN(c3ccc(Cl)nn3)CC2)cc1	7 (≈ 18.7 µM)	–	0.6 (≈ 1.6 µM)	–	< 0.16	> 50	–
Clc1ccc(N2CCC(CCOc3ccc(/C=N/OCc4ccccc4)cc3)CC2)nn1	0.6 (≈ 1.33 µM)	0.6 (≈ 1.33 µM)	0.9 (≈ 2 µM)	0.4 (≈ 0.887 µM)	–	–	–

Reference: ChEMBL document CHEMBL1144873, “An orally bioavailable oxime ether capsid binder with potent activity against human rhinovirus” (J Med Chem, 2003)
